# An excerpt weighted towards active compounds, which were near 3.9% of everything screened.
# CHOP inh – inhibitors of CHOP induction in ER stress response; CHO-K1 CHOP-promoter luciferase, tunicamycin-induced, 15-18 h; inhibition, % at 10 µM; 220,000 tested, 3.8% active; AID 2732;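 active = compounds that reduced the stress-induced luciferase reporter signal by more than about 70% of percent inhibition, limit read from the data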;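 note: 0% = tunicamycin plus vehicle and 100% = wells without tunicamycin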
# Gli-Sufu block – blocks Gli-Sufu signaling in a luciferase reporter | inhibition, % at 5 µM | Sufu-KO-LIGHT fibroblasts, Gli luciferase reporter luminescence | 340,000 tested, 0.74% active;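 active = inhibition above about 55%, limit read from the data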;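 note: 0% = DMSO-treated cells and 100% = wells with medium but no cells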
# UPR XBP1 act – activators of adaptive arm of unfolded protein response (XBP1). CHO-XBP1 luciferase reporter, IRE1-XBP1 UPR activation, luminescence; percent of tunicamycin response, DMSO as zero. AID 463104. activation, % at 20 µM. 330,000 tested, 0.33% active;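 active = versus positive control, 20 µM dose yields 30% or more activation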;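 note: 100% = tunicamycin at 10 µg/mL and 0% = DMSO only wells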
#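 Assay system: IRE1-XBP1 luciferase reporter CHO line. Input: 1000 cells/well. Buffer or medium: F12 with 10% serum. Doses: 20 µM, 1% DMSO. Times: overnight seeding at 37 °C, 6 h compound treatment at 37 °C. Technique: Steady-Glo luciferase glow luminescence, 10 min after reagent addition.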
# 697 NFkB inh – inhibitors of the PMA/ionomycin-induced NF-kB reporter in 697 B cells; 697 B-cell NF-kB luciferase reporter, 16 h; inhibition, % at 4 µM; 330,000 tested, 0.33% active; AID 435022; in the data active = inhibition above about 35%
# Jurkat NFkB inh – lowers PMA/ionomycin-induced NF-kB signal in Jurkat cells. PMA/ionomycin-induced NF-kB luciferase reporter, luminescence. AID 435003. 330,000 tested, 0.53% active. inhibition, % at 4 µM; in the data active = inhibition above about 50%
# UPR CHOP act – apoptotic UPR (CHOP) activation. 330,000 tested, 0.34% active. activation, % at 10 µM. CHO-CHOP luciferase reporter, luminescence; percent of tunicamycin response over DMSO baseline;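 active = at 10 µM dose, activation of 40% or more, normalized to positive control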;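 note: 100% = tunicamycin at 10 µg/mL and 0% = DMSO alone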
#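 assay system = CHO CHOP reporter cells | amount = 500 CHO-CHOP cells per well | buffer or medium = F12 with 10% FBS | incubation = 16-18 h cell attachment, then 6 h compound exposure, 37 °C | detection = luminescence read with Steady-Glo | read-out = percent activation relative to tunicamycin control | controls = tunicamycin high control, DMSO low control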
# Gli antag conf – confirmation of Gli-SUFU pathway antagonists; shares compounds with Gli-Sufu block; Sufu-KO-LIGHT cells, Gli luciferase reporter, luminescence; inhibition, % at 5 µM; 2,500 tested, 40% active; AID 602428;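 active = mean inhibition at 5 µM reaching about 45%, limit read from the data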;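 note: plate controls were DMSO-treated cells for no effect and wells lacking cells for full effect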
# Gli cytotox – cytotoxic in Gli-SUFU antagonist counter-screen; Sufu-KO-LIGHT cells cytotoxicity, ATP luminescence; 2,500 tested, 32% active; cytotoxicity, % at 5 µM; shares compounds with Gli-Sufu block;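 active = mean cytotoxicity at 5 µM above about 25%, limit read from the data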;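 note: cells exposed to compound overnight for roughly 16 to 18 hours; plate controls were DMSO wells with cells for no effect and medium without cells for full effect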
# Wnt3a counter – counter-screen for Gli-SUFU antagonists: Wnt3a reporter inhibition; Wnt-LIGHT cells, Wnt3a-driven luciferase reporter, luminescence; 2,500 tested, 20% active; AID 651995; shares compounds with Gli-Sufu block; inhibition, % at 6.25 µM;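 active = mean inhibition above about 25%, limit read from the data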
# The depositor's hits bear a star; / = no result given.
SMILES,CHOP inh,Gli-Sufu block,UPR XBP1 act,697 NFkB inh,Jurkat NFkB inh,UPR CHOP act,Gli antag conf,Gli cytotox,Wnt3a counter
Cc1nn(-c2ccccc2)c(C)c1NC(=O)COC(=O)c1ccccc1OC(F)F,/,-20,-4,2,7,0,/,/,/
CCN1C(=NCCCOC(C)C)N[C@@H](CCc2ccccc2)[C@H](C(=O)NCCCOC(C)C)[C@H]1C,/,56*,0,-42,-7,1,57*,30*,-23
CN1/C(=C\C(=O)COC(=O)CNC(=O)c2ccc3ccccc3c2)C(C)(C)c2ccccc21,43,51,1,-10,-3,2,47*,14,8
C[C@@H]1CC[C@]2(C(=O)O[C@@H]3O[C@H](CO)[C@@H](O)[C@H](O)[C@H]3O)CC[C@]3(C)C(=CCC4[C@@]5(C)CC[C@H](O[C@@H]6OC[C@H](O)[C@H](O[C@@H]7O[C@H](CO)[C@@H](O)[C@H](O)[C@H]7O)[C@H]6O)C(C)(C)C5CC[C@]43C)C2[C@]1(C)O (stereo partly drawn),/,-6,0,1,-6,1,/,/,/
Clc1ccc(C[n+]2cc(-c3ccccc3)n3c2CCC3)cc1Cl,-11,59*,-6,-26,-4,1,51*,37*,-28
CCOc1ncccc1C(=O)Nc1cc(S(=O)(=O)N2CCCCC2)ccc1C,/,4,-1,2,-5,-1,/,/,/
CCc1ccc(-c2nc(CS(=O)CC(=O)NCc3cccnc3)c(C)o2)cc1 (stereo not drawn),70,3,1,0,2,-2,/,/,/
Cn1c(SCC(=O)NCc2ccc(F)cc2)ncc(C(=O)Nc2ccccc2)c1=O,/,54,-2,1,1,0,30,13,-14
COCCSc1nc2c(c(=O)[nH]c(=O)n2C)n1CCCc1ccccc1,/,52,4,-12,4,1,9,3,-32
Cc1cc(NC2CCCCC2)nc(NCc2ccccc2)n1,56,80*,0,-22,46,1,58*,34*,17
Cc1cn([C@@H](CCCCNC(=O)OC(C)(C)C)C(=O)NCCCCCCCCCCC(=O)N2CCN(C(=O)OC(C)(C)C)CC2)nn1,/,60*,-3,-59,33,5,59*,36*,14
CC(C)=CCSc1nnc([C@@H](NC(=O)OC(C)(C)C)C(C)C)o1,13,60*,-1,15,-3,-2,10,25*,-32
COc1cc(/C=C2\CCc3ccccc3C2=O)cc(OC)c1OC,1,8,4,-16,-11,5,/,/,/
CC(C)Oc1cccc(C(=O)C2CCCN(Cc3cnn(C(C)C)c3)C2)c1 (stereo not drawn),-14,38,1,6,8,2,/,/,/
Cc1nc2nc(-c3cccs3)cn2nc1C,11,53,0,-13,-20,2,-64,12,-27
CC1=Nn2c(nnc2-c2cc(-c3ccccc3)n[nH]2)SC1,10,/,-2,12,8,-1,/,/,/
CC(C)(C)n1nnnc1C(c1ccc2ncccc2c1)N1CCC(O)CC1 (stereo not drawn),11,63*,0,-6,-12,0,9,11,8
CC(C)(CCO)Nc1ncnc2onc(-c3ccc(F)cc3)c12,/,-5,2,2,-9,0,/,/,/
C/[N+]([O-])=C\c1cccc(OCCN2CCN(c3ncc(C(F)(F)F)cc3Cl)CC2)c1,/,-8,-4,-2,2,1,/,/,/
CCOc1ccccc1NC(=O)CCn1ccnc1,/,58*,-5,8,0,0,15,19,-6
CCN(CC)CCNC(=O)c1ccc(NC(=O)Cc2cccc3ccccc23)cc1,/,1,-5,7,-26,0,/,/,/
COc1ccc(-n2c(COc3cccc4cccnc34)nnc2SCC(=O)O)cc1,3,-4,-3,16,-6,1,/,/,/
COc1cc(C2C3=C(COC3=O)Oc3cc4c(cc32)OCO4)cc(OC)c1OC(C)=O (stereo not drawn),/,63*,/,/,/,/,50*,63*,-2
Fc1ccc(Cn2nnnc2CN2CCN(C3CCCC3)CC2)cc1,-14,93*,-2,5,-1,-1,18,-11,0
CCCCN(C(C)=O)c1ccc2c(c1)C1CC2CCN1C(=O)OCc1ccccc1 (stereo not drawn),/,56*,/,/,/,/,64*,31*,3
SMILES,CHOP inh,Gli-Sufu block,UPR XBP1 act,697 NFkB inh,Jurkat NFkB inh,UPR CHOP act,Gli antag conf,Gli cytotox,Wnt3a counter
CCn1c(NC(C)=O)c(-c2ccccc2Cl)c(=O)c2ccccc21,/,/,4,-6,5,0,/,/,/
O=C(NCCN1CCOCC1)c1cc(-c2ccc(Br)cc2)on1,-4,-3,-2,18,4,0,/,/,/
O=C(N[C@H]1C/C=C\C[C@@H](CC(=O)N(CCO)Cc2ccccc2)C(=O)N[C@H](Cc2c[nH]c3ccccc23)COC1=O)OCC1c2ccccc2-c2ccccc21,/,53,-2,-16,-5,5,52*,7,-46
O=C(OCC1OC2C(Oc3nc(=O)ccn32)C1O)c1ccccc1 (stereo not drawn),-20,1,2,-12,3,-1,/,/,/
CCOc1ccc(S(=O)(=O)N2CCCCC2)cc1NC(=O)c1cccnc1OCC,/,56*,3,20,-4,1,28,19,-41
O=C(CCC(=O)c1ccc(Cl)s1)Nc1ncccc1O,/,-15,0,-8,8,2,/,/,/
COc1ccc(-c2nc(CN3CCN(c4ncnc5ccccc45)CC3)c(C)o2)c(OC)c1,59,60*,-1,-28,8,-2,35,9,-3
Cc1cc(C)c2nc(NNC(=O)c3ccc(S(=O)(=O)N4CCCC(C)C4)cc3)sc2c1 (stereo not drawn),26,58*,1,-25,2,-1,17,9,-8
CC(CNC(=O)CCS(=O)(=O)c1cc2c(cc1Cl)NC(=O)CO2)c1ccccc1 (stereo not drawn),/,-1,0,5,-6,-3,/,/,/
CCOc1cc(/C=C2\C(=O)ON=C2c2ccccc2)ccc1OC,/,3,-4,11,-18,1,/,/,/
CC(=O)c1c(C)[nH]c(C(=O)OCCCCN2C(=O)c3ccccc3C2=O)c1C,/,68*,2,18,16,8,66*,32*,16
Clc1ccccc1COc1ccc(/C=N/n2cnnc2)cc1,-1,-1,-1,-11,2,4,/,/,/
Nc1nonc1C(=O)NCCN=Cc1ccccc1O,28,2,-3,5,-9,2,/,/,/
CC1CCCCN1C(=O)Cn1cnc2cc([N+](=O)[O-])ccc2c1=O (stereo not drawn),-2,55*,0,1,23,1,12,-7,-16
O=C(O)c1ccc(N/N=C/C(Br)=C/c2ccccc2)cc1,24,-112,2,-182,-60,4,/,/,/
O=C(N/N=C/c1cc(Br)ccc1O)c1ccncc1,69,18,-1,-35,14,0,/,/,/
